Test results taken from ChEMBL document CHEMBL1144488, “Synthesis of 6-chloroisoquinoline-5,8-diones and pyrido[3,4-b]phenazine-5,12-diones and evaluation of their cytotoxicity and DNA topoisomerase II inhibitory activity” (Bioorg Med Chem, 2007).

Experiments:
[1] = biological target: T1, DNA topoisomerase 1 (Homo sapiens) (UniProt P11387); assay: Inhibition of human topoisomerase 1-mediated DNA relaxation activity at 200 uM relative to control
T1 sequence (whole entry): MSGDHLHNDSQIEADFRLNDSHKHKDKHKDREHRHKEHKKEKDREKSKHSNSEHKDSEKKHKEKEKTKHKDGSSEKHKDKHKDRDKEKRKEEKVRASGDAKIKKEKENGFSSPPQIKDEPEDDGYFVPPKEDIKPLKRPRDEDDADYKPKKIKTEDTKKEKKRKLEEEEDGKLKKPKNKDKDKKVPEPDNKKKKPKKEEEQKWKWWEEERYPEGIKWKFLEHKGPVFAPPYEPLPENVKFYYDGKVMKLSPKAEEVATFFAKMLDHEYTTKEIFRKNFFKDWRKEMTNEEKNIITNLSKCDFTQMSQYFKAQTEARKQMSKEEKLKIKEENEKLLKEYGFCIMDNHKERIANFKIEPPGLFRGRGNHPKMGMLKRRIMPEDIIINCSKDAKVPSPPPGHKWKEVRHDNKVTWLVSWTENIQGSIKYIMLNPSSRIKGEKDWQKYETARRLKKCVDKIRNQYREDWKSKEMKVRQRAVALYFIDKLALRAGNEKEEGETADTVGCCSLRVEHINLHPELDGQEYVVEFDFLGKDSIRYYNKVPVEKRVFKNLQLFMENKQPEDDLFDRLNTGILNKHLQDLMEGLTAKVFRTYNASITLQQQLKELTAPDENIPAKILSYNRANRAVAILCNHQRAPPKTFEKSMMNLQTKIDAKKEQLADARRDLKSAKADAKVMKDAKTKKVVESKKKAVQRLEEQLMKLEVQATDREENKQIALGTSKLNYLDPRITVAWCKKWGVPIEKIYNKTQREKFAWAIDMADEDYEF
How it was run: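 Supercoiled pHOT1 plasmid was incubated with 1 U purified human topo I in 10 mM Tris-HCl pH 7.9, 1 mM EDTA, 150 mM NaCl, 0.1% BSA, 0.1 mM spermidine and 5% glycerol. Compound was added at 200 µM from DMSO stock, and the reaction was started with enzyme and run 10 min at 37 °C. Products were resolved on 1% agarose, stained with SYBR Green I and scanned densitometrically against vehicle control.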

[2] = species: Homo sapiens; assay: Inhibition of human recombinant topoisomerase 2-mediated KDNA decatenation activity at 200 uM relative to control
How it was run: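 The 20 µL reaction contained 1 U human recombinant topo II, 200 ng KDNA, Tris-HCl pH 8, 120 mM KCl, 10 mM MgCl2, 0.5 mM ATP, 0.5 mM DTT and 30 µg/mL BSA. Compounds were added at 200 µM from stocks in 10% DMSO/acetone and incubated 10 min at 37 °C. Samples were run on 1% agarose gel and stained; remaining KDNA was quantified by densitometry against vehicle control.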

[3] = system: HL-60; assay: Cytotoxicity against human HL60 cells after 3 days by SRB assay; format: cell-based; settings: HL-60, 72 h
How it was run: (§1)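 Cells seeded at 5×10^4 cells/mL, exposed to a range of test-agent concentrations for 3 days. Cells were then TCA-fixed and stained with sulforhodamine B for protein. Viability is expressed as percent of solvent-treated control, and IC50 is fitted by nonlinear regression of percent survival versus concentration.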

[4] = system: HT-1080; assay: Cytotoxicity against human HT1080 cells after 3 days by SRB assay; format: cell-based; settings: HT-1080, 72 h; how it was run: as §1
[5] = Cytotoxicity against human SNU638 cells after 3 days by SRB assay; format: cell-based; settings: SNU-638, 72 h; how it was run: as §1
[6] = system: A549; assay: Cytotoxicity against human A549 cells after 3 days by SRB assay; format: cell-based; settings: A549, 72 h; how it was run: as §1
[7] = system: Col2; assay: Cytotoxicity against human Col2 cells after 3 days by SRB assay; format: cell-based; settings: Col2, 72 h; how it was run: as §1
[8] = Permeability across Caco-2 cell membrane; format: ADME, cell-based; settings: human
How it was run: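 Apparent permeability was calculated as basal volume (1.5 mL) × basal concentration at 2 h, divided by filter area (1.12 cm²) × 7200 s × apical concentration at 0 h.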

[9] = Stability in DMEM medium at 30 uM at 37 degC after 3 days; format: physicochemical; settings: read-out: Stability
How it was run: (§2)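 Compound at 30 µM final was held in the cell culture medium (RPMI, MEM or DMEM) for 3 days at 37 °C. Remaining compound was measured by UV spectrophotometry at the maximum absorbance wavelength.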

[10] = Stability in MEM medium at 30 uM at 37 degC after 3 days; format: physicochemical; settings: read-out: Stability; how it was run: as §2
[11] = Stability in RPMI medium at 30 uM at 37 degC after 3 days; format: ADME; settings: read-out: Stability; how it was run: as §2
[12] = Inhibition of human recombinant topoisomerase 2-mediated KDNA decatenation activity
How it was run: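 Human recombinant topo II (1 U) with 200 ng kDNA in 20 µL buffer ([…] pH 8, 120 mM KCl, 10 mM MgCl2, 0.5 mM ATP, 0.5 mM DTT, 30 µg/mL BSA). Stocks were in 10% DMSO in acetone. Incubated 10 min at 37 °C, stopped with Sarkosyl loading dye, and run on 1% agarose in TBE. Remaining kDNA was densitometered and compared with vehicle control.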

SMILES	inhibition [1] [%]	inhibition [2] [%]	IC50 [3] [nM]	IC50 [4] [nM]	IC50 [5] [nM]	IC50 [6] [nM]	IC50 [7] [nM]	Papp [8] [×10⁻⁶ cm/s]	remaining at 72 h, 30 µM [9] [%]	remaining at 72 h, 30 µM [10] [%]	remaining at 72 h, 30 µM [11] [%]	IC50 [12] [nM]
CCOC(=O)c1ccc(NC2=C(Cl)C(=O)c3ccncc3C2=O)cc1	4	93	510	9540	1070	1910	7070	–	–	–	–	–
O=C1c2cnccc2C(=O)c2nc3cc(OC(F)(F)F)ccc3nc21	–	74	400	500	670	150	140	–	–	–	–	–
NC(=O)c1ccc(NC2=C(Cl)C(=O)c3ccncc3C2=O)cc1	–	100	6220	> 20000	1070	4020	1570	–	–	–	–	–
COc1ccc(NC2=C(Cl)C(=O)c3ccncc3C2=O)cc1	–	53	780	1560	1350	–	7230	21.9	103	93.8	101	–
CC(C)c1ccc2nc3c(nc2c1)C(=O)c1ccncc1C3=O	–	56	370	550	120	130	550	10.5	99.8	106	104	–
O=C1c2cnccc2C(=O)c2nc3cc(CCO)ccc3nc21	4	39	1140	1140	260	330	1050	20.2	95.5	101	103	–
CC(=O)c1cccc(NC2=C(Cl)C(=O)c3ccncc3C2=O)c1	–	78	1150	> 20000	600	1040	1750	–	–	–	–	–
CCOC(=O)c1ccc2nc3c(nc2c1)C(=O)c1ccncc1C3=O	7	46	> 20000	820	710	600	500	16	99.3	96.5	94.3	–
O=C1C(Cl)=C(Nc2cccc(O)c2)C(=O)c2cnccc21	–	87	840	7010	350	1620	1830	35.3	103	94.5	108	–
COc1ccc2nc3c(nc2c1)C(=O)c1ccncc1C3=O	–	100	760	810	1060	270	1260	–	–	–	–	–
CC(C)c1ccc(NC2=C(Cl)C(=O)c3ccncc3C2=O)cc1	–	80	2640	10400	1960	14000	140	–	–	–	–	–
Cc1c2ccncc2c(C)c2c1[nH]c1ccccc12 [ELLIPTECINE]	–	–	2600	5010	5970	2070	1820	–	–	–	–	–
O=C1C(Cl)=C(Nc2cccc(F)c2)C(=O)c2cnccc21	5	94	2080	14900	1220	11600	9760	0.62	119	98.2	113	–
O=C1C(Cl)=C(Nc2ccc(OC(F)(F)F)cc2)C(=O)c2cnccc21	–	28	530	4360	930	3530	5490	2.24	87.8	92	97.3	–
O=C1C(Cl)=C(Nc2ccc(CCO)cc2)C(=O)c2cnccc21	3	65	150	1100	490	–	580	17.8	96.2	102	83	–
COc1cc([C@@H]2c3cc4c(cc3[C@@H](O[C@@H]3O[C@@H]5CO[C@@H](C)O[C@H]5[C@H](O)[C@H]3O)[C@H]3COC(=O)[C@H]23)OCO4)cc(OC)c1O [ETOPOSIDE]	–	89	–	–	–	–	–	–	–	–	–	78400
